Source: ChEMBL document CHEMBL1138525 (J Med Chem, 2009)
pIC50: −log10 of the molar value. Blank lines part the entries; values can stand above or below the molecule they belong to. Active and inactive are the calls of the source. No cut-off for these calls is given here.

Legend:
[1] = target: P2Y purinoceptor 2 (Homo sapiens, UniProt P41231, C278S); assay: Antagonist activity at N-terminal HA epitope-tagged human P2Y2 receptor C278S mutant expressed in human 1321N1 cells assessed as inhibition of UTP-induced calcium mobilization; assay type: functional, cell-based
Sequence of P2Y purinoceptor 2 (Homo sapiens, UniProt P41231, C278S) (P41231 whole entry C278S): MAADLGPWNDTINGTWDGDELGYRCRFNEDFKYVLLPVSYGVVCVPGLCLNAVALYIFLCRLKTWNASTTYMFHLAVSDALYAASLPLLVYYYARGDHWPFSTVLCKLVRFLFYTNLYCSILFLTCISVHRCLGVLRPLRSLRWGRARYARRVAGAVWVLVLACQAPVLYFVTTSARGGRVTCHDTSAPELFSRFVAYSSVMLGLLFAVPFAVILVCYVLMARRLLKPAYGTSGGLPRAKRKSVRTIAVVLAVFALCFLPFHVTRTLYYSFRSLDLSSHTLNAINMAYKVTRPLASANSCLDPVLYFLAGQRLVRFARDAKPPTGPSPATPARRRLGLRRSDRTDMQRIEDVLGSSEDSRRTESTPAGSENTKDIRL
In short: (§1)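 1321N1 cells expressing wild-type or mutant receptor were dye-loaded with Oregon Green BAPTA-1/AM in Krebs-HEPES pH 7.4. Antagonist was preincubated for 20 min at 28 °C in the dark. Cells were then stimulated with UTP at a concentration giving 80-90% of maximal response. Calcium fluorescence read at 520 nm (excitation 485 nm).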

[2] = target: T1, P2Y purinoceptor 2 (Homo sapiens, UniProt P41231); assay: Antagonist activity at N-terminal HA epitope-tagged wild type 3 human P2Y2 receptor expressed in human 1321N1 cells assessed as inhibition of UTP-induced calcium mobilization; assay type: functional, cell-based; in short: as §1
T1 sequence (P41231 whole entry): as the sequence (P41231 whole entry C278S) above, with S278C counted along it

[3] = target: P2Y purinoceptor 2 (Homo sapiens, UniProt P41231, Y114A); assay: Antagonist activity at N-terminal HA epitope-tagged human P2Y2 receptor Y114A mutant expressed in human 1321N1 cells assessed as inhibition of UTP-induced calcium mobilization; assay type: functional, cell-based; in short: as §1
Sequence of P2Y purinoceptor 2 (Homo sapiens, UniProt P41231, Y114A) (P41231 whole entry Y114A): as the sequence (P41231 whole entry C278S) above, with Y114A, S278C counted along it

[4] = target: T1, P2Y purinoceptor 2; assay: Antagonist activity at N-terminal HA epitope-tagged wild type 4 human P2Y2 receptor expressed in human 1321N1 cells assessed as inhibition of UTP-induced calcium mobilization; assay type: functional, cell-based
[5] = test system: P2Y purinoceptor 2 (Homo sapiens), P41231 [UNDEFINED MUTATION]; assay: Ratio of IC50 for N-terminal HA epitope-tagged human P2Y2 receptor C278S mutant to IC50 for wild type 3 human P2Y2 receptor
Sequence of P2Y purinoceptor 2 (Homo sapiens), P41231 [UNDEFINED MUTATION] (P41231 whole entry, looked up, stated change not applied): as the sequence (P41231 whole entry C278S) above, with S278C counted along it

[6] = target: P2Y purinoceptor 2 (Homo sapiens, UniProt P41231, R177A/R180A); assay: Antagonist activity at N-terminal HA epitope-tagged human P2Y2 receptor R177A_R180A double mutant expressed in human 1321N1 cells assessed as inhibition of UTP-induced calcium mobilization; assay type: functional, cell-based; in short: as §1
Sequence of P2Y purinoceptor 2 (Homo sapiens, UniProt P41231, R177A/R180A) (P41231 whole entry R177A/R180A): as the sequence (P41231 whole entry C278S) above, with R177A, R180A, S278C counted along it

[7] = target: P2Y purinoceptor 2 (Homo sapiens, UniProt P41231, Y118A); assay: Antagonist activity at N-terminal HA epitope-tagged human P2Y2 receptor Y118A mutant expressed in human 1321N1 cells assessed as inhibition of UTP-induced calcium mobilization; assay type: functional, cell-based; in short: as §1
Sequence of P2Y purinoceptor 2 (Homo sapiens, UniProt P41231, Y118A) (P41231 whole entry Y118A): as the sequence (P41231 whole entry C278S) above, with Y118A, S278C counted along it

[8] = target: P2Y purinoceptor 2 (Homo sapiens, UniProt P41231, Y198A); assay: Antagonist activity at N-terminal HA epitope-tagged human P2Y2 receptor Y198A mutant expressed in human 1321N1 cells assessed as inhibition of UTP-induced calcium mobilization; assay type: functional, cell-based; in short: as §1
Sequence of P2Y purinoceptor 2 (Homo sapiens, UniProt P41231, Y198A) (P41231 whole entry Y198A): as the sequence (P41231 whole entry C278S) above, with Y198A, S278C counted along it

[9] = target: T1, P2Y purinoceptor 2; assay: Agonist activity at N-terminal HA epitope-tagged human P2Y2 receptor expressed in human 1321N1 cells assessed as increase in intracellular calcium level at 100 µM
[10] = test system: P2Y purinoceptor 2 (Homo sapiens), P41231 [S296A]; assay: Agonist activity at N-terminal HA epitope-tagged human P2Y2 receptor S296A mutant expressed in human 1321N1 cells assessed as increase in intracellular calcium level relative to carbachol; assay type: functional, cell-based
Sequence of P2Y purinoceptor 2 (Homo sapiens), P41231 [S296A] (P41231 whole entry S296A): as the sequence (P41231 whole entry C278S) above, with S278C, S296A counted along it
In short: (§2)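 Retrovirally transduced stable 1321N1 astrocytoma lines (wild-type lines of differing expression, or mutants) in suspension, loaded with Oregon Green BAPTA-1/AM for 1 h at room temperature. Cells were plated at 150000 per well in Krebs-HEPES pH 7.4 and held 20 min at 28 °C in the dark. Agonist was then injected, with fluorescence read at ex 485/em 520 nm for 60 × 0.4 s.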

[11] = target: T1, P2Y purinoceptor 2; assay: Agonist activity at N-terminal HA epitope-tagged wild type 3 human P2Y2 receptor expressed in human 1321N1 cells assessed as increase in intracellular calcium level relative to carbachol; assay type: functional, cell-based; in short: as §2
[12] = target: T1, P2Y purinoceptor 2; assay: Agonist activity at N-terminal HA epitope-tagged wild type 4 human P2Y2 receptor expressed in human 1321N1 cells assessed as increase in intracellular calcium level relative to carbachol; assay type: functional, cell-based; in short: as §2
[13] = test system: P2Y purinoceptor 2 (Homo sapiens), P41231 [Y114A]; assay: Agonist activity at N-terminal HA epitope-tagged human P2Y2 receptor Y114A mutant expressed in human 1321N1 cells assessed as increase in intracellular calcium level relative to carbachol; assay type: functional, cell-based; in short: as §2
Sequence of P2Y purinoceptor 2 (Homo sapiens), P41231 [Y114A] (P41231 whole entry Y114A): as the sequence (P41231 whole entry C278S) above, with Y114A, S278C counted along it

[14] = test system: P2Y purinoceptor 2 (Homo sapiens), P41231 [R177A,R180A]; assay: Agonist activity at N-terminal HA epitope-tagged human P2Y2 receptor R177A_R180A double mutant expressed in human 1321N1 cells assessed as increase in intracellular calcium level relative to carbachol; assay type: functional, cell-based; in short: as §2
Sequence of P2Y purinoceptor 2 (Homo sapiens), P41231 [R177A,R180A] (P41231 whole entry R177A/R180A): as the sequence (P41231 whole entry C278S) above, with R177A, R180A, S278C counted along it

[15] = test system: P2Y purinoceptor 2 (Homo sapiens), P41231 [R177A]; assay: Agonist activity at N-terminal HA epitope-tagged human P2Y2 receptor R177A mutant expressed in human 1321N1 cells assessed as increase in intracellular calcium level relative to carbachol; assay type: functional, cell-based; in short: as §2
Sequence of P2Y purinoceptor 2 (Homo sapiens), P41231 [R177A] (P41231 whole entry R177A): as the sequence (P41231 whole entry C278S) above, with R177A, S278C counted along it

[16] = test system: P2Y purinoceptor 2 (Homo sapiens), P41231 [R180A]; assay: Agonist activity at N-terminal HA epitope-tagged human P2Y2 receptor R180A mutant expressed in human 1321N1 cells assessed as increase in intracellular calcium level relative to carbachol; assay type: functional, cell-based; in short: as §2
Sequence of P2Y purinoceptor 2 (Homo sapiens), P41231 [R180A] (P41231 whole entry R180A): as the sequence (P41231 whole entry C278S) above, with R180A, S278C counted along it

[17] = test system: P2Y purinoceptor 2 (Homo sapiens), P41231 [R194H]; assay: Agonist activity at N-terminal HA epitope-tagged human P2Y2 receptor R194H mutant expressed in human 1321N1 cells assessed as increase in intracellular calcium level relative to carbachol; assay type: functional, cell-based; in short: as §2
Sequence of P2Y purinoceptor 2 (Homo sapiens), P41231 [R194H] (P41231 whole entry R194H): as the sequence (P41231 whole entry C278S) above, with R194H, S278C counted along it

[18] = test system: P2Y purinoceptor 2 (Homo sapiens), P41231 [Y198A]; assay: Agonist activity at N-terminal HA epitope-tagged human P2Y2 receptor Y198A mutant expressed in human 1321N1 cells assessed as increase in intracellular calcium level relative to carbachol; assay type: functional, cell-based; in short: as §2
Sequence of P2Y purinoceptor 2 (Homo sapiens), P41231 [Y198A] (P41231 whole entry Y198A): as the sequence (P41231 whole entry C278S) above, with Y198A, S278C counted along it

[19] = test system: P2Y purinoceptor 2 (Homo sapiens), P41231 [C278S]; assay: Agonist activity at N-terminal HA epitope-tagged human P2Y2 receptor C278S mutant expressed in human 1321N1 cells assessed as increase in intracellular calcium level relative to carbachol; assay type: functional, cell-based; in short: as §2
Sequence of P2Y purinoceptor 2 (Homo sapiens), P41231 [C278S] (P41231 whole entry C278S): as the sequence (P41231 whole entry C278S) above

[20] = test system: P2Y purinoceptor 2 (Homo sapiens), P41231 [R272A]; assay: Agonist activity at N-terminal HA epitope-tagged human P2Y2 receptor R272A mutant expressed in human 1321N1 cells assessed as increase in intracellular calcium level up to 300 uM relative to carbachol; assay type: functional, cell-based; in short: as §2
Sequence of P2Y purinoceptor 2 (Homo sapiens), P41231 [R272A] (P41231 whole entry R272A): as the sequence (P41231 whole entry C278S) above, with R272A, S278C counted along it

[21] = test system: P2Y purinoceptor 2 (Homo sapiens), P41231 [Y118A]; assay: Agonist activity at N-terminal HA epitope-tagged human P2Y2 receptor Y118A mutant expressed in human 1321N1 cells assessed as increase in intracellular calcium level relative to carbachol; assay type: functional, cell-based; in short: as §2
Sequence of P2Y purinoceptor 2 (Homo sapiens), P41231 [Y118A] (P41231 whole entry Y118A): as the sequence (P41231 whole entry C278S) above, with Y118A, S278C counted along it

pIC50 [1]: 5.46
pIC50 [2]: 4.66
pIC50 [3]: 4.61
pIC50 [4]: 4.66
Ratio IC50 [5]: 0.2
pIC50 [6]: 4.58
pIC50 [7]: 4.65
pIC50 [8]: 4.68
SMILES: COc1ccc(Nc2cc(S(=O)(=O)O)c(N)c3c2C(=O)c2ccccc2C3=O)cc1

Activity [9]: Active
SMILES: C[N+](C)(C)CCOC(N)=O

Efficacy [10]: 5%
Efficacy [11]: 60%
Efficacy [12]: 98%
Efficacy [13]: 142%
Efficacy [14]: 101%
Efficacy [15]: 102%
Efficacy [16]: 72%
Efficacy [17]: 85%
Efficacy [18]: 127%
Efficacy [19]: inactive
Efficacy [20]: inactive
Efficacy [21]: 25%
SMILES: O=c1ccn([C@@H]2O[C@H](COP(=O)(O)OP(=O)(O)OP(=O)(O)OP(=O)(O)OC[C@H]3O[C@@H](n4ccc(=O)[nH]c4=O)[C@H](O)[C@@H]3O)[C@@H](O)[C@H]2O)c(=O)[nH]1
